One experiment is filed under the species Bos taurus. Kind of experiment: Inhibition of bovine brain tubulin polymerization at 5 uM by fluorescence assay.
For the next experiment, the system named is DU-145. Briefly: Cytotoxicity against human DU145 cells after 48 hrs by MTT assay. It counts as functional, cell-based. To be noted: DU-145, 48 h. The method in brief:
(§1)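 Cells given 24 h settling, then 48 h continuous exposure to 1, 10, 100 and 1000 µM in triplicate wells. A549, SK-N-SH and HeLa grown in DMEM with 10% FBS; DU145 in MEM with non-essential amino acids, 1 mM pyruvate, insulin and 10% FBS; all at 37 °C, 5% CO2. Read-out was MTT (60 min, 37 °C), DMSO elution, 560 nm. IC50 = 50% absorbance reduction versus control, mean ± SD of three experiments.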
A general note: Formazan colour is commonly taken as a measure of viable cells.

In another experiment the test system is SK-N-SH. Briefly: Cytotoxicity against human SK-N-SH cells after 48 hrs by MTT assay. The experiment is classed as functional, cell-based. In a few lines:
as §1

Experiment [1] concerns HeLa. Kind of experiment: Cytotoxicity against human HeLa cells after 48 hrs by MTT assay. The experiment is classed as functional, cell-based. In a few lines: as §1
For a further experiment, the system named is A549. Briefly: Cytotoxicity against human A549 cells after 48 hrs by MTT assay. The experiment is classed as functional, cell-based. To be noted: A549, 48 h. In a few lines:
as §1

Experiment [2] deals with HeLa. Briefly: Induction of cyclin B1 expression in human HeLa cells at 10 uM after 24 hrs by immunoblotting. It counts as functional, cell-based. The method in brief:
(§2)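 HeLa seeded at 1 × 10^5 cells/well and treated 24 h. Cells washed with PBS, lysed in 1X SDS sample buffer, run on SDS-PAGE and transferred to nitrocellulose. Blots probed with anti-cyclin B1 (1:1500) and HRP goat anti-rabbit secondary (1:5000), detected by enhanced chemiluminescence.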
For orientation: Immunoblotting shows a protein as a band on a membrane.

Experiment [3] concerns the target T1, Tubulin (Homo sapiens) (UniProt P68371+Q9H4B7+P0DPH7+P68366+Q13509+Q71U36+P04350+Q3ZCM7+P07437+P68363+Q9BQE3+Q6PEY2+Q13885+Q9BVA1+Q9BUF5). Briefly: Inhibition of tubulin polymerization in human HeLa cells assessed as tubulin cytoskeleton at 10 uM after 24 hrs by immunohistochemistry analysis. It counts as cell-based. In a few lines:
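HeLa on coverslips treated 24 h at 10 µM, then fixed in 3.5% formaldehyde/PBS for 10 min and permeabilized with 0.5% Triton X-100/0.05% Tween-20. Blocked in 2% BSA, stained with anti-tubulin (1:200, 4 h, RT) and FITC anti-mouse secondary (1:500, 1 h), DAPI counterstain. Imaged by fluorescence microscopy; five fields of view.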

In experiment [4] the test system is HeLa. Briefly: Antimitotic activity in human HeLa cells assessed as accumulation at G2/M phase at 10 uM after 24 hrs by flow cytometry analysis (reference value: 19.4%). The experiment is classed as functional. The method in brief: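 Cells treated 24 h at 10 µM, trypsin-EDTA harvested, fixed in ice-cold 70% ethanol at 4 °C for 30 min, then stained 30 min in propidium iodide (0.2 mg) plus RNase A (2 mg) per 1 mL. DNA content of 20,000 events measured by flow cytometry, and the percentage of cells in G2/M quantified against untreated and DMSO controls.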
On the technique in general: A flow cytometer gives signals particle by particle.

A short description of experiment [5]: Inhibition of bovine brain tubulin polymerization by fluorescence assay. Also noted: species or system Bos taurus.
Experiment [6] has as its system HeLa. Briefly: Induction of cyclin B1 expression in human HeLa cells at 1 uM after 24 hrs by immunoblotting. The experiment is classed as functional, cell-based. The method in brief: as §2
Experiment [7] has as its target T1, Tubulin (Homo sapiens). Kind of experiment: Inhibition of tubulin polymerization in human HeLa cells assessed as tubulin polymerized fraction at 1 uM after 24 hrs by immunohistochemistry analysis. It counts as cell-based.
Experiment [8] has as its target T1, Tubulin (Homo sapiens). Kind of experiment: Inhibition of tubulin polymerization in human HeLa cells assessed as tubulin soluble fraction at 10 uM after 24 hrs by immunohistochemistry analysis. It counts as cell-based.
The target of experiment [9] is T1, Tubulin (Homo sapiens). The note with it: HeLa, 1 uM.

Activity calls are given as the source filed them. The rule behind the calls is not given here.

In general, inhibition refers to the relative decrease from the control value, in per cent. In general, IC50 refers to the midpoint of a concentration-inhibition curve.

`COc1ccc(/C=C/c2cc(OC)c(OC)c(OC)c2-c2ccc(OC)c(OC)c2)cc1` registered an inhibition in the experiment listed under Bos taurus of 33%. The 50% inhibitory concentration (IC50) with DU-145 was 34 µM; in the experiment on SK-N-SH it was 42 µM; in the experiment with HeLa [1] it was 45 µM; in the experiment on A549, 28 µM.

On to `C=C(c1ccc(OC)cc1)c1cc(OC)c(OC)c(OC)c1-c1ccccc1`, for which the inhibition in the experiment filed under Bos taurus amounted to 49%. For the same compound, the 50% inhibitory concentration (IC50) worked out at 8 µM with DU-145, 31 µM in the experiment on SK-N-SH, 11 µM with HeLa [1] and 22 µM with A549.

For the compound `COc1ccc(/C=C/c2cc(OC)c(OC)c(OC)c2-c2ccc(F)c(F)c2)cc1`, the outcome in the experiment with HeLa [2] was Active. At Tubulin (Homo sapiens) [3], the inhibition entry is “Active”. Also, the Activity in the experiment with HeLa [4] amounted to 71.16%. Moreover, the IC50 amounted to 9.2 µM in experiment [5]; 7.5 µM with DU-145; 6.9 µM in the experiment on SK-N-SH; 9.2 µM with HeLa [1]; 7.5 µM with A549. In the experiment filed under Bos taurus, this compound gave an inhibition of 55%.

`COc1cc(/C=C/c2ccc(C)cc2)c(-c2ccccc2)c(OC)c1OC` showed an inhibition in the experiment listed under Bos taurus of 47%. Also, the IC50 in the experiment with DU-145 was determined as 101 µM; with SK-N-SH, 31 µM; in the experiment on HeLa [1], 45 µM; in the experiment with A549 it was 54 µM.

`C=C(c1ccc(C)cc1)c1cc(OC)c(OC)c(OC)c1-c1ccccc1` yielded an inhibition in the experiment listed under Bos taurus of 32%. For the same compound, the IC50 with DU-145 amounted to 28 µM; in the experiment with SK-N-SH it was 31 µM; in the experiment with HeLa [1], 28 µM; in the experiment with A549, 35 µM.

In the experiment filed under Bos taurus, `C=C(c1ccc(OC)cc1)c1cc(OC)c(OC)c(OC)c1-c1ccc(OC)cc1` came in with an inhibition of 40%. Besides, the IC50 in the experiment with DU-145 stood at 37 µM; with SK-N-SH, 75 µM; with HeLa [1], 72 µM; with A549, 14 µM.

Take `C=C(c1ccc(OC)cc1)c1cc(OC)c(OC)c(OC)c1-c1ccc(F)c(F)c1`: the result in the experiment with HeLa [2] was Active. The inhibition result at Tubulin (Homo sapiens) [3] is “Active”. Also, in the experiment with HeLa [4], the Activity stood at 70.02%. Also, the 50% inhibitory concentration (IC50) in experiment [5] is 11.2 µM; with DU-145 it was 6.8 µM; with SK-N-SH, 7.5 µM; in the experiment with HeLa [1], 5.9 µM; in the experiment with A549, 6.5 µM. Also, in the experiment listed under Bos taurus, the inhibition stood at 53%.

As for `C=C(c1ccc(Cl)cc1)c1cc(OC)c(OC)c(OC)c1-c1ccccc1`, the inhibition in the experiment filed under Bos taurus came to 51%. Moreover, the IC50 worked out at 29 µM in the experiment with DU-145, 25 µM with SK-N-SH, 34 µM with HeLa [1] and 40 µM in the experiment on A549.

For `COc1ccc(/C=C/c2cc(OC)c(OC)c(OC)c2-c2ccc(OC)cc2)cc1`, the inhibition in the experiment filed under Bos taurus came to 20%. For the same compound, the IC50 in the experiment on DU-145 worked out at 34 µM; in the experiment on SK-N-SH it was 36 µM; in the experiment on HeLa [1] it was 19 µM; in the experiment with A549, 35 µM.

With `CC(=O)O[C@H]1C(=O)[C@@]2(C)[C@H]([C@H](OC(=O)c3ccccc3)[C@]3(O)C[C@H](OC(=O)[C@H](O)[C@@H](NC(=O)c4ccccc4)c4ccccc4)C(C)=C1C3(C)C)[C@]1(OC(C)=O)CO[C@@H]1C[C@@H]2O`, the result in the experiment on HeLa [6] was Active. Besides, the inhibition result on Tubulin (Homo sapiens) [7] was “Active”.

On to `C=C(c1ccc(C(F)(F)F)cc1)c1cc(OC)c(OC)c(OC)c1-c1ccccc1`, for which, in the experiment listed under Bos taurus, the inhibition was determined as 49%. The IC50 is 31 µM in the experiment on DU-145, 13 µM in the experiment on SK-N-SH, 32 µM in the experiment on HeLa [1] and 48 µM in the experiment with A549.

`C=C(c1ccccc1)c1cc(OC)c(OC)c(OC)c1-c1ccccc1` yielded an inhibition in the experiment listed under Bos taurus of 40%. In addition, the concentration for half-maximal inhibition (IC50) in the experiment with DU-145 is 36 µM; with SK-N-SH, 34 µM; with HeLa [1], 42 µM; in the experiment with A549, 17 µM.

The compound `COc1ccc(/C=C/c2cc(OC)c(OC)c(OC)c2-c2ccccc2)cc1` gave an inhibition in the experiment filed under Bos taurus of 22%. Also, the IC50 with DU-145 came to 51 µM; in the experiment on SK-N-SH, 11 µM; with HeLa [1], 26 µM; with A549, 36 µM.

`C=C(c1ccc(OC)cc1)c1cc(OC)c(OC)c(OC)c1-c1ccc2c(c1)OCO2`: the outcome in the experiment with HeLa [2] was Active. For the same compound, the inhibition entry on Tubulin (Homo sapiens) [8] and at Tubulin (Homo sapiens) [3] was “Active” each time. Further, in the experiment with HeLa [4], the Activity is given as 73%. Further, the 50% inhibitory concentration (IC50) in [5] was 8.6 µM; in the experiment on DU-145 it was 6 µM; in the experiment on SK-N-SH, 6.1 µM; in the experiment with HeLa [1], 5.4 µM; in the experiment on A549, 5 µM. This compound also returned an inhibition in the experiment listed under Bos taurus of 56%.

Take `COc1ccc(/C=C/c2cc(OC)c(OC)c(OC)c2-c2ccc3ccccc3c2)cc1`: the inhibition in the experiment listed under Bos taurus came to 50%. For the same compound, the IC50 in the experiment on DU-145 was 32 µM; with SK-N-SH it was 16 µM; in the experiment on HeLa [1] it was 13 µM; in the experiment on A549 it was 14 µM.

Regarding `COc1cc(/C=C/c2ccccc2)c(-c2ccccc2)c(OC)c1OC`, in the experiment filed under Bos taurus, the inhibition is 41%. Besides, the IC50 came to 82 µM in the experiment with DU-145, 63 µM with SK-N-SH, 89 µM in the experiment on HeLa [1] and 79 µM with A549.

With `COc1ccc(/C=C/c2cc(OC)c(OC)c(OC)c2-c2ccc(F)c(C)c2)cc1`, the inhibition in the experiment listed under Bos taurus is 48%. Further, the half-maximal inhibitory concentration (IC50) with DU-145 is 23 µM; in the experiment with SK-N-SH, 19 µM; with HeLa [1] it was 17 µM; in the experiment with A549, 18 µM.

The compound `COc1ccc(/C=C/c2cc(OC)c(OC)c(OC)c2-c2ccc(Cl)cc2)cc1` gave an inhibition in the experiment filed under Bos taurus of 26%. Besides, the half-inhibitory concentration (IC50) with DU-145 came to 35 µM; in the experiment with SK-N-SH, 15 µM; in the experiment on HeLa [1] it was 49 µM; with A549, 30 µM.

For the compound `C=C(c1ccc(OC)cc1)c1cc(OC)c(OC)c(OC)c1-c1ccc(C(C)(C)C)cc1`, the inhibition in the experiment filed under Bos taurus stood at 23%. Besides, the IC50 was determined as 39 µM in the experiment with DU-145, 24 µM in the experiment with SK-N-SH, 39 µM in the experiment on HeLa [1] and 27 µM in the experiment with A549.

Turning to `COc1ccc(/C=C/c2cc(OC)c(OC)c(OC)c2-c2ccc3c(c2)OCO3)cc1`, the result in the experiment with HeLa [2] was Active. Besides, the inhibition result at Tubulin (Homo sapiens) [8] and at Tubulin (Homo sapiens) [3] was “Active” in each case. In addition, the Activity in the experiment with HeLa [4] is recorded as 73.02%. For the same compound, the IC50 in [5] was 6.8 µM; in the experiment on DU-145, 7.3 µM; in the experiment on SK-N-SH, 8 µM; in the experiment with HeLa [1], 8.7 µM; in the experiment on A549, 6.3 µM. The compound further showed an inhibition in the experiment listed under Bos taurus of 62%.

`COc1ccc(/C=C/c2cc(OC)c(OC)c(OC)c2-c2ccc(C(C)(C)C)cc2)cc1` had an inhibition in the experiment listed under Bos taurus of 33%. In addition, the concentration for half-maximal inhibition (IC50) in the experiment with DU-145 worked out at 45 µM; in the experiment on SK-N-SH, 30 µM; with HeLa [1] it was 28 µM; in the experiment on A549 it was 32 µM.

As to `C=C(c1ccc(OC)cc1)c1cc(OC)c(OC)c(OC)c1-c1ccc(Cl)cc1`, the inhibition in the experiment listed under Bos taurus came to 40%. Also, the IC50 in the experiment on DU-145 turned out to be 33 µM; in the experiment with SK-N-SH it was 15 µM; in the experiment on HeLa [1], 30 µM; with A549 it was 29 µM.

Take `COC(=O)Nc1nc2cc(C(=O)c3cccs3)ccc2[nH]1`: the inhibition entry at Tubulin (Homo sapiens) [9] was “Active”.

`C=C(c1ccc(OC)cc1)c1cc(OC)c(OC)c(OC)c1-c1ccc2ccccc2c1` had an inhibition in the experiment listed under Bos taurus of 21%. Besides, the half-maximal inhibitory concentration (IC50) in the experiment with DU-145 worked out at 46 µM; in the experiment on SK-N-SH, 6 µM; with HeLa [1] it was 35 µM; in the experiment on A549, 15 µM.

Source of the values: ChEMBL document CHEMBL2311256, “Design and synthesis of biaryl aryl stilbenes/ethylenes as antimicrotubule agents” (Eur J Med Chem, 2013).
